For data set [1], the system named is HL-60. The data set is described as follows: Cytotoxicity against human HL60 cells after 3 days by XTT assay. Format: functional, cell-based. As to conditions: for IC50: HL-60, 72 h. The method in brief: (§1)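 ATCC lines HL60, HeLa S3, CCRF-CEM and HepG2 exposed to compound for 3 days. Viability read by metabolic XTT tetrazolium reduction.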
Data set [2] relates to HeLa S3. The data set is described as follows: (§2) Cytotoxicity against human HeLaS3 cells after 3 days by XTT assay. The format is functional, cell-based. The essentials: as §1
The subject of data set [3] is CCRF-CEM. The data set is described as follows: Cytotoxicity against human CCRF-CEM cells after 3 days by XTT assay. The format is functional, cell-based. To be noted: for IC50: 72 h. The method in brief:
as §1

In data set [4] the test system is HepG2. The data set is described as follows: Cytotoxicity against human HepG2 cells after 3 days by XTT assay. The format is functional, cell-based. To be noted: for IC50: HepG2, 72 h. The essentials: as §1
Data set [5] in a line: Selectivity index, ratio of CC50 for african green monkey Vero cells to EC50 for Dengue virus 2 infected in Vero cells. The format is toxicity, cell-based. As to conditions: read-out: Ratio CC50/EC50.
Data set [6] can be described thus: Cytotoxicity against african green monkey Vero cells after 48 hrs by XTT assay. Format: cell-based. To be noted: chlorocebus sabaeus. The essentials: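 Vero monolayers incubated with serial compound dilutions for 48 h. XTT added for 4 h, and formazan quantified spectrophotometrically. CC50, the 50% cytotoxic concentration, derived by nonlinear regression.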

Data set [7] concerns dengue virus type 2. The data set is described as follows: Antiviral activity against Dengue virus 2 infected in Vero cells after 3 days by fluorescence microscopy. As to conditions: 72 h. Format: functional, organism-based. The essentials: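 Vero cells, 20,000/well, seeded the day before in DMEM with L-glutamine, 2% FBS and penicillin/streptomycin. Two-fold serial compound dilutions added in triplicate; DENV-2 added 1 h later at MOI 0.3 IU/cell. Incubated 3 days at 37 °C, 5% CO2. Cells fixed and permeabilized, then stained with DENV-2-specific antibody and Cy3 anti-mouse IgG. Imaged by fluorescence microscopy; EC50 by nonlinear regression.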

Data set [8] in a line: Cytotoxicity against human […] cells infected with HCV 2A. The format is cell-based.
Data set [9] in a line: Cytotoxicity against human […] cells infected with HCV 1B. The format is cell-based.
Data set [10] has as its system Hepatitis C virus. The data set is described as follows: Antiviral activity against HCV 2A infected in […] cells. Format: functional, organism-based, Hepacivirus hominis. As to conditions: genotype 2a.
Data set [11] can be described thus: Cytotoxicity against human […] cells infected with HCV 1A. The format is cell-based.
Data set [12] in a line: as §2. The format is functional, cell-based. To be noted: HeLa S3, 72 h. The method in brief:
as §1

For data set [13], the system named is Hepatitis C virus. The data set is described as follows: Antiviral activity against HCV 1A infected in […] cells. Format: functional, organism-based, Hepacivirus hominis. To be noted: subtype 1a.
For data set [14], the system named is Hepatitis C virus. The data set is described as follows: Antiviral activity against HCV 1B infected in […] cells. Format: functional, organism-based, Hepacivirus hominis. To be noted: genotype 1b.

Calls of active or inactive are those of the source. The rule behind the calls is not given here.

Turning to `Nc1ncnc2c1c1c(-c3ccccc3)cccc1n2[C@@H]1O[C@H](CO)[C@@H](O)[C@H]1O`, the result in data set [1], in [2], in data set [3] and in data set [4] was inactive.
As to `Nc1ncnc2c1c1cc(-c3ccoc3)ccc1n2[C@@H]1O[C@H](CO)[C@@H](O)[C@H]1O`, the outcome in data set [1], in [2], in [3] and in data set [4] was inactive.
As for `Nc1ncnc2c1c1cc(-c3cc4ccccc4o3)ccc1n2[C@@H]1O[C@H](CO)[C@@H](O)[C@H]1O`, the selectivity ratio in data set [5] was more than 6.5. In [6], the CC50 at 48 h was more than 100 µM. Also, the EC50 in [7] worked out at 15.4 µM; in [10] it was 8.77 µM; in [13] it was 6.13 µM; in data set [14], 4.83 µM. Further, the CC50 in [8] turned out to be 18 µM; in data set [9], 28 µM; in data set [11], 14.5 µM. The IC50 in data set [1] turned out to be 87 µM; in data set [12] it was 93 µM; in data set [3], 32 µM; in data set [4], 60 µM.
For `Nc1ncnc2c1c1cc(-c3ccco3)ccc1n2[C@@H]1O[C@H](CO)[C@@H](O)[C@H]1O`, the result in data set [1], in [2], in [3] and in [4] was inactive.
Turning to `C[n+]1cnc2c(c1N)c1ccccc1n2[C@@H]1O[C@H](CO)[C@@H](O)[C@H]1O`, the result in data set [1], in data set [2], in data set [3] and in data set [4] was inactive.
`Nc1ncnc2c1c1ccccc1n2[C@@H]1O[C@H](CO)[C@@H](O)[C@H]1O`: in data set [5], the selectivity ratio was 1.1. This compound displayed a CC50 at 48 h in [6] of 43.5 µM. Besides, the EC50 in data set [7] was 39.6 µM; in data set [10], more than 44 µM; in [13], 30.6 µM; in [14], 11.1 µM. In addition, the CC50 in data set [8], in data set [9] and in [11] was more than 44 µM throughout. Besides, the result in data set [1], in data set [2], in data set [3] and in [4] was inactive.
In the case of `Nc1ncnc2c1c1cc(Cl)ccc1n2[C@@H]1O[C@H](CO)[C@@H](O)[C@H]1O`, the result in data set [1], in data set [2], in [3] and in data set [4] was inactive.
Turning to `Nc1ncnc2c1c1cc(-c3ccccc3)ccc1n2[C@@H]1O[C@H](CO)[C@@H](O)[C@H]1O`, the result in data set [1], in data set [2], in [3] and in [4] was inactive.
Consider `Cc1ncnc2c1c1ccccc1n2[C@@H]1O[C@H](CO)[C@@H](O)[C@H]1O`, for which the CC50 in data set [8], in data set [9] and in [11] was more than 44 µM in each case. In addition, the EC50 in [10] was more than 44 µM; in data set [13], 0.56 µM; in data set [14] it was 0.34 µM. The IC50 in [1] amounted to 54 µM; in [12] it was 11 µM; in data set [3] it was 82 µM; in data set [4], 15 µM.
In the case of `Nc1ncnc2c1c1c(Cl)cccc1n2[C@@H]1O[C@H](CO)[C@@H](O)[C@H]1O`, the selectivity ratio in [5] was 1.3. This compound also yielded a CC50 at 48 h in [6] of 1.14 µM. For the same compound, the EC50 was 0.85 µM in [7], 1.28 µM in data set [10], 0.53 µM in data set [13] and 0.32 µM in [14]. For the same compound, the CC50 amounted to 1.66 µM in data set [8], 1.71 µM in data set [9] and 1.16 µM in data set [11]. The IC50 in data set [1] turned out to be 17 µM; in data set [12], 21 µM; in data set [3], 12 µM; in data set [4] it was 21 µM.
`Nc1ncnc2c1c1cc(-c3cccs3)ccc1n2[C@@H]1O[C@H](CO)[C@@H](O)[C@H]1O`: the CC50 is more than 44 µM in data set [8], more than 44 µM in data set [9] and 18.1 µM in data set [11]. In addition, the EC50 in [10] amounted to 24.9 µM; in data set [13], 10 µM; in [14] it was 8.75 µM. For the same compound, the result in data set [1], in data set [2], in data set [3] and in data set [4] was inactive.
As to `OC[C@H]1O[C@@H](n2c3ccccc3c3c(C4CC4)ncnc32)[C@H](O)[C@@H]1O`, the result in [1], in [2], in data set [3] and in [4] was inactive.
Regarding `CN(C)c1ncnc2c1c1ccccc1n2[C@@H]1O[C@H](CO)[C@@H](O)[C@H]1O`, the CC50 in data set [8], in data set [9] and in [11] was more than 44 µM each time. Also, the results for the EC50 in data set [10], in data set [13] and in data set [14] were more than 44 µM, 21.3 µM and 7.07 µM, respectively. The outcome in data set [1], in data set [2], in data set [3] and in [4] was inactive.
Consider `Nc1ncnc2c1c1c(-c3ccco3)cccc1n2[C@@H]1O[C@H](CO)[C@@H](O)[C@H]1O`, for which the outcome in data set [1], in data set [2], in data set [3] and in data set [4] was inactive.
`Nc1ncnc2c1c1c(-c3ccsc3)cccc1n2[C@@H]1O[C@H](CO)[C@@H](O)[C@H]1O`: the result in [1], in data set [2], in data set [3] and in data set [4] was inactive.
`Nc1ncnc2c1c1cc(-c3ccsc3)ccc1n2[C@@H]1O[C@H](CO)[C@@H](O)[C@H]1O`: the selectivity ratio in data set [5] is 2.5. For the same compound, the CC50 at 48 h in [6] came to 46.3 µM. The EC50 amounted to 18.8 µM in [7], 13.8 µM in [10], 10.1 µM in [13] and 7.38 µM in [14]. For the same compound, the CC50 in [8] turned out to be 30.2 µM; in data set [9] it was 25.6 µM; in data set [11] it was 17.3 µM. Further, the result in [1], in data set [2], in data set [3] and in data set [4] was inactive.
For `CCCCc1cccc2c1c1c(N)ncnc1n2[C@@H]1O[C@H](CO)[C@@H](O)[C@H]1O`, the selectivity ratio in data set [5] was found to be 4.3. This compound also yielded a CC50 at 48 h in [6] of 62.9 µM. Also, the EC50 in [7] was 14.8 µM; in data set [10], more than 44 µM; in data set [13] it was more than 44 µM; in data set [14], 8.81 µM. In addition, the CC50 in data set [8], in data set [9] and in [11] was more than 44 µM each time. The result in [1], in data set [2], in data set [3] and in [4] was inactive.

For the origin of these results see ChEMBL document CHEMBL2413035, “Synthesis and biological activity of benzo-fused 7-deazaadenosine analogues. 5- and 6-substituted 4-amino- or 4-alkylpyrimido[4,5-b]indole ribonucleosides” (Bioorg Med Chem, 2013).
